Data: ChEMBL document CHEMBL1649477, “Trypanothione reductase high-throughput screening campaign identifies novel classes of inhibitors with antiparasitic activity” (Antimicrob Agents Chemother, 2009)
Several values for one entry are separate records, joined by “and”; a condition that tells them apart may be missing. Equal values may be shown once.

Experiments:
Trypanosoma cruzi = assay: Antiprotozoal activity against Trypanosoma cruzi Tulahuen C2C4 amastigotes; type: functional, organism-based
Leishmania donovani = assay: Antiprotozoal activity against Leishmania donovani MHOM/ET/67/L82 amastigotes; type: functional, organism-based
[1] = system: Trypanosoma brucei rhodesiense; assay: Antitrypanosomal activity against Trypanosoma brucei rhodesiense STIB900 bloodstream forms; type: functional, organism-based
Plasmodium falciparum = assay: Antiplasmodial activity against Plasmodium falciparum 3D7 erythrocytic stage; type: functional, organism-based
[2] = Cytotoxicity against rat L6 cells; type: cell-based
Trypanothione reductase [3] = biological target: T1, Trypanothione reductase (Trypanosoma cruzi, UniProt P28593); assay: Inhibition of Trypanosoma cruzi X10/1 trypanothione reductase assessed as inhibition of thionitrobenzoate formation by microplate reader analysis
T1 sequence (P28593 whole entry): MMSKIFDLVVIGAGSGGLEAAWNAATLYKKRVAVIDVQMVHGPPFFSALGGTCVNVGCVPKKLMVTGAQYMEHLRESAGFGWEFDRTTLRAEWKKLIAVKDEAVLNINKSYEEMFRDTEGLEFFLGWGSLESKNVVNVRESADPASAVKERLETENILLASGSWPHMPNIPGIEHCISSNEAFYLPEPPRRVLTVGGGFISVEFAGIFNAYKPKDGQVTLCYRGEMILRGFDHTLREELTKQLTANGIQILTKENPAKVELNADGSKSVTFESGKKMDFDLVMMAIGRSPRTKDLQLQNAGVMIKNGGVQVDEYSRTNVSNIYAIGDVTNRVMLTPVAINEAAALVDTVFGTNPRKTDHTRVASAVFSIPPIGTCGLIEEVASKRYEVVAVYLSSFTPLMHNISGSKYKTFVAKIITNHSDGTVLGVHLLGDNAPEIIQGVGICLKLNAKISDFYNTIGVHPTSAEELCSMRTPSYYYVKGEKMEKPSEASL
Method in brief: (§1)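 Recombinant T. cruzi TR (Silvio X10/1) coupled to DTNB-driven trypanothione regeneration. Enzyme (20 mU/ml), 12 μM T[S]2 and 200 μM DTNB in pH 7.5 HEPES/EDTA/BSA/Tween 20 buffer are preincubated ≥15 min at room temperature with compound. The reaction is started with 300 μM NADPH. Final conditions are 6 μM T[S]2, 100 μM DTNB and 150 μM NADPH. TNB absorbance at 410 nm is read for 12.5 min. Titrations are run in triplicate.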

Trypanothione reductase [4] = biological target: T1, Trypanothione reductase; assay: Inhibition of Trypanosoma cruzi trypanothione reductase assessed as inhibition of thionitrobenzoate formation by microplate reader analysis; method in brief: as §1
[5] = Dissociation constant, pKa of the compound; type: physicochemical
[6] = Solubility of the compound at pH 6.5; type: physicochemical; conditions: buffer
[7] = Solubility of the compound at pH 2; type: physicochemical; conditions: buffer
Liver microsomes = assay: Intrinsic clearance in human liver microsomes assessed per mg of protein by liquid chromatography-mass spectrometry; type: ADME, Microsome
Method in brief: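 Compound is incubated with human liver microsomes and NADPH, and parent loss is followed by LC-MS. Concentration versus time is fitted to exponential decay to give the first-order depletion rate constant. In vitro CLint and predicted hepatic extraction ratio are calculated from that constant.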

[8] = Distribution coefficient, log D of the compound at pH 7.4; type: physicochemical; conditions: octanol/water
[9] = biological target: Glutathione reductase (Homo sapiens); assay: Inhibition of human glutathione reductase
[10] = Cytotoxicity against human HT-29 cells; type: cell-based

Row | SMILES | IC50 (Trypanosoma cruzi) [µM] | IC50 (Leishmania donovani) [µM] | IC50 [1] [µM] | IC50 (Plasmodium falciparum) [µM] | CC50 [2] [µM] | IC50 (Trypanothione reductase [3]) [µM] | also measured
1 | CC1=CC(C)(C)N=C(Nc2nc(C)c3cc(C)cc(C)c3n2)N1 | 6 | 14 | 1 | 2 | 10 | 17 | –
2 | Cc1cc(C)c2c(C)nc(Nc3nc(C)cc(C)n3)nc2c1 | 8 | 32 | 27 | 4 | 11 | > 100 | –
3 | Cc1cc(C)c2nc(NC(=N)N)nc(C)c2c1 | – | – | – | – | – | > 100 | –
4 | COc1nncc(-c2cnnc(SC)n2)n1 | 15 | 8 | 5 | 0.2 | 30 | 27 | –
5 | Cc1ccc2nc(Nc3nc(C)cc(C)n3)nc(C)c2c1 | – | – | – | – | – | > 100 | –
6 | CSc1nncc(-c2ccccc2)n1 | – | – | – | – | – | > 100 | –
7 | Nc1nc(N)nc(Nc2ccc([As]3SCC(CO)S3)cc2)n1 (configuration not stated) [MELARSOPROL] | – | – | 0.017 | – | – | – | –
8 | O=C(Nc1cccnc1)NC1CCN(Cc2ccccc2)CC1 | – | – | – | – | – | – | IC50 (Trypanothione reductase [4]): > 100 µM
9 | CN1C2CCC1CC(=NOC(c1ccccc1)c1ccc(Cl)cc1)C2 (configuration not stated) | 0.1 | > 30 | 3 | 8 | 35 | 33 | pKa [5]: 8.34; solubility [6]: > 100 µM; solubility [7]: > 100 µM; CL (Liver microsomes): 31 µL/min/mg; logD [8]: 2.9
10 | CSc1nncc(-c2cnc(SC)c3c2CCCC3)n1 | – | – | – | – | – | > 100 | –
11 | CCc1ccc2c(C)nc(NC3=NC(C)(C)CC(C)=N3)nc2c1 | – | – | – | – | – | 32 | pKa [5]: 2; solubility [6]: > 100 µM; solubility [7]: > 100 µM; CL (Liver microsomes): 90 µL/min/mg; logD [8]: 3.6
12 | S=C(Nc1cccnc1)NC1CCN(Cc2ccccc2)CC1 | > 30 | > 30 | 15 | 8.6 | 90 | 2 | IC50 (Trypanothione reductase [4]): 1 µM and 3 µM
13 | Cc1cc(C)c2nc(Nc3nc(C)c(C)c(O)n3)nc(C)c2c1 | – | – | – | – | – | > 100 | –
14 | CN1/C(=C/C=C2\C=Nc3ccccc32)C=Cc2ccccc21 | 6 | 3 | 0.1 | 0.2 | 14 | 23 | –
15 | S=C(Nc1ccccc1)NC1CCN(Cc2ccccc2)CC1 | – | – | – | – | – | – | IC50 (Trypanothione reductase [4]): 33 µM
16 | CCN1CCC(NC(=S)Nc2cccnc2)CC1 | – | – | – | – | – | – | IC50 (Trypanothione reductase [4]): > 100 µM
17 | N=c1n(CCOc2ccccc2)c2ccccc2n1CCN1CCCCC1 | 19 | > 30 | 0.6 | 2 | – | 9 | IC50 [9]: > 100 µM; CC50 [10]: 42 µM
18 | Cc1nc(NC(=N)N)nc2ccccc12 | 38 | > 64 | 39 | 42 | > 64 | > 100 | –
19 | CCOc1ccc2c(C)nc(NC3=NC(C)(C)CC(C)=N3)nc2c1 | – | – | – | – | – | 28 | –
20 | CCCNC(=S)NC1CCN(Cc2ccccc2)CC1 | – | – | – | – | – | – | IC50 (Trypanothione reductase [4]): > 100 µM
21 | CCc1ccc2c(C)nc(NC3=NC(C)(C)C=C(C)N3)nc2c1 | – | – | – | – | – | – | pKa [5]: 2.4; solubility [6]: > 100 µM; solubility [7]: > 100 µM; CL (Liver microsomes): 90 µL/min/mg; logD [8]: 0.7
